Test results: PMC9977173 (Science Advances, 2023)
Where a SMILES comes first, the peptide text is derived from it. Bridges are numbered along the chain shown (N, C = ends). Roman numbers before positions name the chains, in order. The star is where a group is joined. X1 = O=C(Cn1cc(CCCC(=O)*)nn1)NC(COCc1cn(CCO[C@H]2O[C@H](CO)[C@@H](O)[C@H](O)[C@@H]2O)nn1)(COCc1cn(CCO[C@H]2O[C@H](CO)[C@@H](O)[C@H](O)[C@@H]2O)nn1)COCc1cn(CCO[C@H]2O[C@H](CO)[C@@H](O)[C@H](O)[C@@H]2O)nn1

Experiments:
[1] = Secondary structure by CD and FTIR; type: physicochemical; conditions: CD: 10 μM, deionized water, 25°C, 1 hour; FTIR: 100 μM, distilled water, 60 min
How it was run: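 For CD, test compound (10 µM) was dissolved in deionized water at 25°C for 1 h and scanned at 500 nm/min with 0.5 nm resolution, with solvent background subtracted. For FTIR, samples were freshly prepared at 100 µM in distilled water for 60 min, dried on calcium fluoride tablets and recorded.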

CD206 = CD206 (Homo sapiens, UniProt P22897); experiment: Microscale thermophoresis binding to CD206; conditions: Kd 3.48 μM versus mannose ~1000 μM
CD206, sequence (P22897 19-1456, species assumed): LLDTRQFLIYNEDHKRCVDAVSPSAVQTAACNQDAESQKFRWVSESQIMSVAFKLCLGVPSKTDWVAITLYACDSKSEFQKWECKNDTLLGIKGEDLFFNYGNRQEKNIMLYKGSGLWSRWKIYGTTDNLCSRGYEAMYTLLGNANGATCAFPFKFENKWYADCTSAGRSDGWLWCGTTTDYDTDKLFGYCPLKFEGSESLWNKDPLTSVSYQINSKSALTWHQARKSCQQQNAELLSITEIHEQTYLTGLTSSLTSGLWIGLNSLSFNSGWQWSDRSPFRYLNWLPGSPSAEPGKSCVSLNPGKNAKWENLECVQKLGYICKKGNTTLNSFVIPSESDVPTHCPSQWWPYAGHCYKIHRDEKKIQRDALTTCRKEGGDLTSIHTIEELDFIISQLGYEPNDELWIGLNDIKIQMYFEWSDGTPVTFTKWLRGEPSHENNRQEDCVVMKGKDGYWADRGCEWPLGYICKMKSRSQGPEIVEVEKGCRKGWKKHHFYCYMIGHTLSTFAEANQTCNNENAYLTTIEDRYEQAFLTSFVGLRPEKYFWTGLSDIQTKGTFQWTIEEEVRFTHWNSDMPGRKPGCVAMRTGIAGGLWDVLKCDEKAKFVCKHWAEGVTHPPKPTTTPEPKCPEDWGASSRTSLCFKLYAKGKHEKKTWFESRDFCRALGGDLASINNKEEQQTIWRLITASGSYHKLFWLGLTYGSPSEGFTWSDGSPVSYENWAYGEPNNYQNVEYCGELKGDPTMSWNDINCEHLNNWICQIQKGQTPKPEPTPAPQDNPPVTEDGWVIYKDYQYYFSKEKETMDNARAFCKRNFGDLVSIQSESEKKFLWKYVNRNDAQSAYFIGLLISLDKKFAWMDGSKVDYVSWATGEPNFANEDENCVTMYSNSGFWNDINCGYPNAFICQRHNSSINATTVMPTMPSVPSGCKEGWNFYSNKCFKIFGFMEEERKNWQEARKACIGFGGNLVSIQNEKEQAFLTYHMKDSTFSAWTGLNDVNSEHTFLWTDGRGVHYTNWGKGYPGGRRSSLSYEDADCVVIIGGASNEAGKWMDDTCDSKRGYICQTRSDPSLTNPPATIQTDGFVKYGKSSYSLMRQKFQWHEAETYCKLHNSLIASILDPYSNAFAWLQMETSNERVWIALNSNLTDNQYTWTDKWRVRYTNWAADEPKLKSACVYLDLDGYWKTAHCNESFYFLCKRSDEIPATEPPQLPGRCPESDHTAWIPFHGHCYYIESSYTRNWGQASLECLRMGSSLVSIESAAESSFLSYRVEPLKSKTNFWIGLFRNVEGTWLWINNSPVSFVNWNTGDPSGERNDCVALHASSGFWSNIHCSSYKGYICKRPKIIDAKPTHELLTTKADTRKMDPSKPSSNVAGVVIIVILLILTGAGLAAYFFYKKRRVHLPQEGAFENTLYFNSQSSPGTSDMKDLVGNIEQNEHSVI

EJ cells (CXCR4) = experiment: CLSM imaging of bsGP; type: cell-based, human
RAW264.7 cells [2] = experiment: CLSM imaging of bsGP; type: cell-based; conditions: Cy-labeled bsGP
EJ cells [3] = experiment: SEM of nanofibrils on EJ cell surface; type: cell-based, human; conditions: 50 μM, 12 and 24 hours
How it was run: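 EJ cells (1 × 10⁵ per well) were seeded on silicon wafers and cultured 12 h. Saline or test compound (50 µM) was then added for a further 12 and 24 h. The cell surface was examined by scanning electron microscopy.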

EJ cells [4] = experiment: Cell viability; type: cell-based, human; conditions: 50 μM, 24 hours, CCK-8; n = 3
How it was run: (§1)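 Cells were seeded at 5 × 10⁴ per well in RPMI 1640 and cultured overnight at 37°C, 5% CO₂. Test compound was added at 10, 20, 50, 100, 200 or 500 µM for 24 h, then CCK-8 for 2 h at 37°C. Absorbance was read at 450 nm against a 690 nm reference. Viability = (A_s − A_b)/(A_c − A_b) × 100% versus saline-treated wells. Run in triplicate.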

RAW264.7 cells [5] = experiment: Cell viability; type: cell-based; conditions: 50 μM, 24 hours, CCK-8; n = 3
How it was run: as §1

EJ cells [6] = experiment: Colony formation assay; type: cell-based, human; conditions: versus saline and PepCXCR4
How it was run: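 EJ cells (200 per well) were grown in DMEM in six-well plates at 37°C, 5% CO₂ until visible colonies appeared. Colonies were rinsed twice with saline, fixed in 4% paraformaldehyde for 15 min and stained with Giemsa for 10 to 30 min. They were photographed and counted. Colony formation efficiency = clones/inoculated cells × 100%.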

EJ cells [7] = experiment: Transwell migration assay; type: cell-based, human; conditions: 50 μM, 24 hours; versus saline and PepCXCR4
How it was run: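 EJ cells (1 × 10⁵) in 150 µl serum-free DMEM were placed in the upper Transwell chamber with saline or test compound (50 µM). Complete medium was in the lower chamber. After 24 h, non-migrated cells were swabbed away. Migrated cells were fixed in 4% paraformaldehyde, stained with 0.05% crystal violet for 10 min, photographed and counted.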

[8] = system: pErk and pAkt (CXCR4 downstream) in EJ cells; experiment: Western blot of Erk and Akt phosphorylation in EJ cells; type: cell-based, human
How it was run: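 EJ cells were lysed in buffer with protease inhibitor and centrifuged 15 min; protein was measured by BCA. 30 µg protein was run on SDS-PAGE and transferred to PVDF. Membranes were blocked 1 to 2 h at room temperature in 5% nonfat milk, 0.1% Tween 20, 10 mM TBS. Primary antibody was applied overnight at 4°C, then secondary for 1 to 2 h at room temperature. Detection was by chemiluminescence.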

EJ xenograft tumor [9] = experiment: Antitumor efficiency in EJ xenograft mice; type: in vivo, mouse; conditions: 500 μM, 100 μl, intravenous, five doses
How it was run: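 BALB/c nude mice (6 to 8 weeks, 16 to 18 g) received 5 × 10⁶ EJ cells in 100 µl s.c. in the right flank. Mice were randomised into groups of n = 6. Saline, test compound (500 µM, 100 µl) or plerixafor (100 µM, 100 µl) was given i.v. by tail vein once a day for five doses. Tumor volume was measured by calipers and body weight recorded every other day.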

[10] = system: pErk and pAkt in tumor tissues; experiment: Immunohistochemistry of pErk and pAkt in EJ tumor tissues; type: in vivo, mouse; conditions: EJ xenograft, versus saline
MB49-Luc tumor = experiment: Antitumor efficiency in MB49-Luc tumor-bearing mice; type: in vivo, mouse; conditions: 500 μM, 100 μl, five doses
orthotopic bladder tumor = type: in vivo, mouse; conditions: 500 μM, 100 μl, intravesical instillation
How it was run: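 Once bladder tumor growth was confirmed, test compound (500 µM, 100 µl) was instilled intravesically and kept in the bladder for 60 min. Whole-body fluorescence was scanned with IVIS at 1, 4, 8, 12, 24, 48 and 72 h. The bladder was exteriorised and imaged ex vivo at 1 h after infusion.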

NF-κB in tumor tissues = experiment: Western blot of NF-κB phosphorylation in tumor tissues; type: in vivo, mouse; conditions: 500 μM, 100 μl, every 2 days, five times; compared with mannose
[11] = system: M2-like (CD206) and M1-like (CD86) macrophages; experiment: Flow cytometry of TAM polarization in tumors; type: in vivo, mouse
[12] = system: CD8^+ T cells and Tregs in tumor; experiment: Flow cytometry of tumor T cells; type: in vivo, mouse
[13] = system: CD86^+ and CD206^+ TAMs, CD4^+ and CD8^+ T cells; experiment: Multiplex immunofluorescence of whole tumor slices; type: in vivo, mouse
[14] = system: tumor fibrosis in MB49-Luc tumor; experiment: Tumor fibrosis; type: in vivo, mouse; conditions: versus saline and PepCXCR4
EJ xenograft tumor [15] = conditions: 500 μM, 100 μl, intravenous
[16] = system: MB49-Luc orthotopic bladder cancer; conditions: mouse, in vivo
[17] = immunofluorescence, versus saline

CC(C)C[C@H](NC(=O)[C@H](Cc1ccc(O)cc1)NC(=O)CNC(=O)[C@H](CC(C)C)NC(=O)[C@@H]1CCCN1C(=O)CCCc1cn(CC(=O)NC(COCc2cn(CCO[C@H]3O[C@H](CO)[C@@H](O)[C@H](O)[C@@H]3O)nn2)(COCc2cn(CCO[C@H]3O[C@H](CO)[C@@H](O)[C@H](O)[C@@H]3O)nn2)COCc2cn(CCO[C@H]3O[C@H](CO)[C@@H](O)[C@H](O)[C@@H]3O)nn2)nn1)C(=O)NCC(=O)NCCCC[C@H](NC(=O)[C@H](CCCCN)NC(=O)[C@H](CC(=O)O)NC(=O)[C@@H]1CCCN1C(=O)[C@H](CCCNC(=N)N)NC(=O)[C@H](Cc1c[nH]cn1)NC(=O)[C@H](Cc1c[nH]c2ccccc12)NC(=O)[C@H](CO)NC(=O)[C@H](C)NC(=O)CNC(=O)[C@@H](N)CC(C)C)C(=O)N[C@@H](CC(C)C)C(=O)N[C@H](C(=O)N[C@@H](Cc1ccccc1)C(=O)N[C@@H](Cc1ccccc1)C(=O)N[C@@H](C)C(=O)N[C@@H](CCC(=O)O)C(=O)N[C@@H](CS)C(=O)NCC(=O)O)C(C)C [bsGP] (I: H-LGASWHRPDKKLVFFAECG-OH / II: X1-PLGYLG; amide I:11-II:C; N-terminus and C-terminus assumed)
secondary structure [1]: random coil structure | affinity relative to mannose (CD206): about 300 fold | localization on EJ cells (EJ cells (CXCR4); Cy-labeled bsGP, 50 μM, pH 7.4, saline, 37°C, 15 min): observed on the cytomembrane of tumor cells (EJ) | colocalization with GFP-encoded CXCR4 (EJ cells (CXCR4); EJ cells transfected with GFP-encoded CXCR4): Overlapping green fluorescence (CXCR4) with red fluorescence (bsGP) | localization on RAW264.7 cells (RAW264.7 cells [2]): observed on the cytomembrane | nanofibrillar network on EJ cell surface (EJ cells [3]): presence of a nanofibrillar network | effect on viability of EJ cells (EJ cells [4]): no substantial impact | effect on viability of RAW264.7 cells (RAW264.7 cells [5]): no substantial impact | cell proliferation capacity (EJ cells [6]): substantially decreased | migration capacity (EJ cells [7]): evidently decreased | dose dependence of MAPK pathway suppression (pErk, pAkt) ([8]; 0, 20, 50 and 100 μM for 24 hours, 50 μM for 0, 24, 36, 48 hours): suppressed in a dose-dependent manner | phosphorylation of Erk and Akt ([8]; 50 μM, 24 hours): strongly inhibited | body weight loss, EJ xenograft (EJ xenograft tumor [9]): no obvious loss of body weight | phosphorylation levels of Erk and Akt in tumor tissues [10]: strongly inhibited | body weight loss, MB49-Luc (MB49-Luc tumor): no obvious loss of body weight | fluorescence signal at the tumor site (orthotopic bladder tumor): evident fluorescence signals | NF-κB phosphorylation in tumor tissues (NF-κB in tumor tissues): effectively activated | increase of M1-like TAMs ([11]; from 14.2 to 25.4%): approximately 11.2% | decrease of M2-type macrophages ([11]; from 29.2 to 17.3%): approximately 11.9% | CD4^+Foxp3^+ Tregs ([12]; saline 8.58%): 6.80% | granzyme B^+CD8^+ T cells ([12]; saline 9.44%): 19.60% | proportion of CD45^+CD3^+CD8^+ T cells ([12]; saline 16.3%): 25.8% | CD4^+ T cells in whole tumor slice ([13]; MB49-Luc, C57BL/6, 500 μM, 100 μl, every other day, five times, saline 1.74%): 4.35% | CD206^+ M2-like TAMs in whole tumor slice ([13]; MB49-Luc, C57BL/6, 500 μM, 100 μl, every other day, five times, saline 20.94%): 13.0% | increase of CD86^+ M1-like TAMs ([13]; immunofluorescence): 2.3 fold | increase of CD4^+ T cells [13, 17]: 2.5 fold | increase of CD8^+ T cells [13, 17]: 2.6 fold | tumor fibrosis [14]: strongly inhibited | signal-to-noise ratio (EJ xenograft tumor [15]): 7.8 fold | time of highest tumor accumulation (EJ xenograft tumor [15]): 4 h | time to target tumor tissue (EJ xenograft tumor [15]): ≤ 1 h | tumor accumulation relative to PepCXCR4 (EJ xenograft tumor [15]; 4 hours): nearly fourfold | retention in tumor tissue (EJ xenograft tumor [15]; nanofiber formed in situ): up to 48 hours | recurrence rate [16]: 22% | survival rate at 60 days [16]: 78%
